Assay results as given in the array DNA melting data of Ke et al. (doi:10.1101/2024.01.08.574731).

Tests used:
[1] = melting temperature; fluorescence melt of hairpins on a sequencing array, two-state fit, raised by 9.35 °C to match UV melts; conditions: sodium 0.088 M
How it was run: (§1)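 To match UV melts, fitted temperatures were raised by 9.35 °C. These fits were bootstrapped two-state models that gave melting temperature and folding enthalpy, combined by inverse variance over four replicates. The input was normalised Cy3 fluorescence of library hairpins with annealed Cy3 and quencher oligos on a sequenced MiSeq flow cell, imaged in 50 mM Na-HEPES pH 8.0, 25 mM NaCl in 2.5 °C steps up to 60 °C.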

[2] = folding enthalpy; higher = less favourable; fluorescence melt of hairpins on a sequencing array, two-state fit; conditions: sodium 0.088 M
How it was run: as §1

Sequence	Tm [1] [°C]	folding enthalpy [2] [kcal/mol]
GGAAGTGGAAACACTTTC (.(((((....))))).)	45.2	-26.6
GGAATAACGAAAGTTTCC (((..(((....))))))	32.5	-14.8
GGAATACCGAAAGGTTCC (((..(((....))))))	36.4	-16.1
GGAATACGAAAGTAATCC (((.(((....))).)))	40.1	-28.8
GGAATAGCGAAAGCTTCC (((..(((....))))))	39.2	-20.2
GGAATAGGAAACTATTCC (((((((....)))))))	52.7	-41.4
GGAATAGGAAACTATTTC (.(((((....))))).)	30.6	-29.1
GGAATCACGAAAGTGTCC (((..(((....))))))	30.5	-11.5
GGAATCGAAAGATCTTCC ((((((....)))..)))	30.6	-20.9
GGAATCGAAAGATGCTCC ((((((....)))..)))	28.9	-10.7
GGAATCGAAAGATGGTCC ((((((....)))..)))	25.8	-8.55
GGAATCGAAAGATGTTCC ((((((....)))..)))	22.8	-8.43
GGAATGACGAAAGTCTCC (((..(((....))))))	28.8	-13.3
GGAATTGGAAACAGTTCC ((((.((....)).))))	42.9	-27.3
GGACAACGAAAGTTCTCC (((.(((....))).)))	31.3	-22.8
GGACAAGGAAACTTGTTC (.(((((....))))).)	43	-25.9
GGACACGAAAGTGACTCC ((((((....)))..)))	40.6	-14.2
GGACACGAAAGTGGTTCC ((((((....)))..)))	37.3	-14.3
GGACACGAAAGTGTATCC ((((((....)))..)))	36.1	-10.9
GGACACGAAAGTGTTCC ((((((....))).)))	56	-17.5
GGACACGGAAACACGTCC ((((..(....)..))))	36.4	-21.8
GGACAGAAATGTCC (((((....)))))	53.2	-25.9
GGACAGCCGAAAGGCTCC (((..(((....))))))	31.2	-7.98

Sequence	Tm [1] [°C]	folding enthalpy [2] [kcal/mol]
GGACAGGAAACTGTCC ((((((....))))))	62.8	-43
GGACAGGGAAACCCGTCC ((((.((....)).))))	50.8	-34.1
GGACAGGGAAACCTGTTC (.(((((....))))).)	50	-22.9
GGACATACGAAAGTATCC (((..(((....))))))	26.8	-10.9
GGACATGCGAAAGCATCC (((..(((....))))))	28.6	-10.8
GGACCACGAAAGTGCTCC (((.(((....))).)))	41.5	-25.9
GGACCAGGAAACCAGTCC ((((..(....)..))))	33.9	-20.3
GGACCAGGAAACCGGTCC (((((.(....).)))))	54.6	-35.3
GGACCAGGAAACTGGCCC ((.((((....)))).))	52.3	-35.4
GGACCAGGAAACTGGTCC (((((((....)))))))	68.1	-32.4
GGACCCCGAAAGGGCTCC (((.(((....))).)))	48.6	-16.3
GGACCCGAAAGGGCTCC ((((((....))).)))	58.6	-23.1
GGACCCGAAAGGGGGTCC ((((((....)))..)))	63.8	-27.1
GGACCCGAAAGGGTGTCC ((((((....)))..)))	47.1	-14
GGACCCGAAAGGGTTTCC ((((((....)))..)))	37.1	-8.05
GGACCCGGAAACGAGCCC ((.(.((....)).).))	30.2	-16
GGACCCGGAAACGAGTCC ((((.((....)).))))	49.3	-32.4
GGACCGCGAAAGCGCTCC (((.(((....))).)))	46.8	-16.2
GGACCGCGAAAGCGTCC (((.(((....))))))	59.6	-17.1
GGACCGGGAAACCGGCCC ((.((((....)))).))	57.9	-19.9
GGACCTCGAAAGAGTCC (((.(((....))))))	49.8	-32.7
GGACCTGGAAACAGGCCC ((.((((....)))).))	52.7	-25.8
